Assay outcomes as filed in PubChem.
In the library only some 9.2% were active in any assay of this set; here they are far more common.
bCat KO growth = beta-catenin-lacking colon tumor cell growth suppression | HCT116 beta-catenin knockout viability, CellTiter-Glo, 60 h; stronger effect = lower value | viability, % at 10 µM | 140,000 tested, 1.5% active;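 active = viability at or under a set limit, the compound median less 4 SD, cut at about 6% in these data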;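 note: 0% = Hyamine 1622 control at 20 µM and 100% = untreated cell control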
Dynein transport = blocks dynein driven cargo transport along microtubules; 3617.4 mouse cells, GR-EGFP nuclear translocation imaging; test concentration mostly 20 µM; stimulated with dexamethasone, 1 µM; stronger effect = lower value; z-score, hits read low; 220,000 tested, 0.47% active;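 active = plate z-score of nuclear minus cytoplasmic receptor signal below a set negative limit, without overly bright fluorescence or cell loss, cut at about -3.5 in these data, passing the limit was not always enough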;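 note: z-score of nuclear minus cytoplasmic ring GR-EGFP intensity difference per well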
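Medium: Induction medium lacking tetracycline, stripped serum | Probe or stimulus: 1.0 µM final dexamethasone stimulus | Schedule: 48 h induction, then 1 h compound, then 30 min agonist, 37 °C | Signal: Automated 10x imaging of fixed Hoechst-stained cells | Evaluation: Per-cell GR-EGFP intensity, nucleus versus surrounding cytoplasmic ring, well-averaged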
PTEN del growth = suppresses growth of cells with PTEN deletion; viability, % at 10 µM; 140,000 tested, 1.2% active; HCT116 PTEN-null viability, CellTiter-Glo, 60 h; stronger effect = lower value;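 active = viability at or below a set limit, 4 SD under the median of all tested compounds, cut at about 3.7% in these data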;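 note: PTEN knockout HCT116 line with beta catenin targeted HCT116 as companion control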
Autophagy HCS = alters autophagy in cells. MEF GFP-LC3 puncta imaging; test concentration mostly 10 µM. calls only at 10 µM (by protocol). 190,000 tested, 0.98% active. AID 463193;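 active = percentage of spot-positive cells more than 3 SD above its plate mean, without a fluorescence outlier flag or 80% toxicity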;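 note: spot-positive cell cutoff set from DMSO-treated cells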
L major viab = inhibitors of Leishmania major promastigote growth; inhibition, % at 10 µM; Leishmania major promastigotes, resazurin fluorescence viability; 200,000 tested, 9% active; AID 1063; in the data active = inhibition above about 50%;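 note: promastigotes grown with compound for 44 hours at 28 °C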
The depositor's hits bear a star.

Screening COC(=O)C1=C(CN2CCc3ccccc32)NC(=O)NC1c1cc(C)ccc1C (stereo not drawn) returned bCat KO growth 57.8, Dynein transport -1.05, PTEN del growth 40.6, Autophagy HCS inactive and L major viab 70.4*.
For CCCNC(=O)NC(=O)c1cnccc1C(F)(F)F the results were Dynein transport -0.56.
`CCOCCCn1c(=N)c(C(=O)NCc2ccc3c(c2)OCO3)cc2c(=O)n3ccccc3nc21` gave bCat KO growth 51.2, Dynein transport 0.38, PTEN del growth 56.9, Autophagy HCS inactive and L major viab 28.4.
`O=C(NCc1nc2ccccc2[nH]1)C1=C[C@H](c2csc3ccccc23)C[C@H](OCc2ccc(CO)cc2)O1` gave Dynein transport 0.812.
`COc1cc(C)c(C)cc1S(=O)(=O)N1CCN(Cc2ccc3c(c2)OCO3)CC1` gave bCat KO growth 91.3, Dynein transport 0.399, PTEN del growth 95.1, Autophagy HCS inactive and L major viab 60.4*.
`Cc1cccc(-c2nc(Nc3ccc(N4CCOCC4)cc3)c3ccccc3n2)c1` gave bCat KO growth 75.7, Dynein transport -0.537, PTEN del growth 64.8, Autophagy HCS inactive and L major viab 73.6*.
CCCCNCCCOc1ccc(C)cc1Br was read as Dynein transport -0.458, Autophagy HCS inactive and L major viab 90.3*.
For S=C(Nc1ccc(Cl)cc1)N1CCN(Cc2ccccc2)CC1 the results were Dynein transport -0.772, Autophagy HCS inactive and L major viab -3.7.
O=C(COC(=O)Cc1ccc(Cl)cc1)Nc1ccc(OC(F)F)cc1 was read as bCat KO growth 89.2, Dynein transport -0.566, PTEN del growth 97.2, Autophagy HCS inactive and L major viab -3.9.
CCC(C)c1ccc(OCCn2ccnc2)cc1 (stereo not drawn) was read as bCat KO growth 74.2, Dynein transport 1.04, PTEN del growth 82.2, Autophagy HCS inactive and L major viab 59.6*.
For C/C(=N\NC(=O)c1ccccc1NC(=O)c1ccc(Cl)cc1)c1ccncc1 the results were Dynein transport -0.865, Autophagy HCS inactive and L major viab 7.4.
For O=c1c2ccccc2nc2n1C(CSCc1ccc(Cl)cc1)CS2 (stereo not drawn) the results were bCat KO growth 52.9, Dynein transport -0.193, PTEN del growth 47.6, Autophagy HCS inactive and L major viab 59.5*.
Screening OC(CNCC1CCCO1)Cn1c2ccc(Cl)cc2c2cc(Cl)ccc21 (stereo not drawn) returned bCat KO growth 1.5*, Dynein transport -1.04, PTEN del growth 2.1*, Autophagy HCS inactive and L major viab 100.4*.
`CCCCOc1ccc(C(O)C(CN2CCCCC2)c2ccccc2)cc1` (stereo not drawn) gave Dynein transport -0.299, Autophagy HCS inactive and L major viab 70.0*.
`CC(C)CC(=O)NNC(=S)Nc1ccc(S(N)(=O)=O)cc1` gave Dynein transport 0.915, Autophagy HCS inactive and L major viab -5.5.
CCC(CC)C(=O)c1c[nH]c(C(=O)NCC2CCCO2)c1 (stereo not drawn) was read as bCat KO growth 81.2, Dynein transport 0.126, PTEN del growth 86.1, Autophagy HCS inactive and L major viab -3.2.
For CC(=O)Nc1ccc(-c2cc(NC(C)=O)n(-c3ccccc3)n2)cc1 the results were bCat KO growth 85.0, Dynein transport 0.337, PTEN del growth 91.2, Autophagy HCS inactive and L major viab -1.5.
CCC1CCCCN1S(=O)(=O)c1ccc(S(=O)(=O)N(Cc2cccs2)C2CC2)cc1 (stereo not drawn) was read as bCat KO growth 82.2, Dynein transport -1.05, PTEN del growth 90.1, Autophagy HCS inactive and L major viab 100.2*.
CC[n+]1c(/C=C/Nc2ccccc2)oc2ccccc21 was read as bCat KO growth 44.5, Dynein transport -0.118, PTEN del growth 47.3, Autophagy HCS inactive and L major viab 96.0*.
`O=C(Nc1ccc(Cl)cc1)N1CCSCC1` gave bCat KO growth 92.3, Dynein transport 1.77, PTEN del growth 98.4, Autophagy HCS inactive and L major viab 1.4.
For CCOC(=O)c1c(NC(=O)c2c(C(=O)O)cccc2[N+](=O)[O-])sc(C)c1C the results were Dynein transport -0.223, Autophagy HCS inactive and L major viab -5.4.
`Cc1ccc(NC(=O)c2cnccn2)cc1S(=O)(=O)N(C)C` gave bCat KO growth 99.6, Dynein transport -1.17, PTEN del growth 93.9, Autophagy HCS inactive and L major viab 82.6*.
O=C(O)CS(=O)(=O)c1ccc(C(F)(F)F)cn1 was read as Dynein transport -0.34, Autophagy HCS inactive and L major viab -2.3.
Screening Cc1ccccc1C(=O)NC(=S)NCCN1CCOCC1 returned bCat KO growth 96.5, Dynein transport 1.31, PTEN del growth 103.2, Autophagy HCS inactive and L major viab 82.9*.
Screening Cc1cnc(C(=O)Nc2ccc(C)c(S(=O)(=O)N(C)C)c2)cn1 returned bCat KO growth 98.4, Dynein transport -0.107, PTEN del growth 99.1, Autophagy HCS inactive and L major viab -1.6.
Cc1cccc(C(=O)Nc2ccc(C(=O)/C=C/c3cccnc3)cc2)c1 was read as bCat KO growth 1.4*, Dynein transport 0.745, PTEN del growth 1.6*, Autophagy HCS inactive and L major viab 100.5*.
`COc1ccc(-c2noc(CCCC(=O)Nc3ccc(C(N)=O)cc3)n2)cc1OC` gave Dynein transport -0.195.
Screening CC(=O)NC1(C(F)(F)F)C(=O)Nc2c1c(=O)[nH]c(=O)n2-c1ccccc1 (stereo not drawn) returned Dynein transport 0.437.
For O=C(CN1CCc2[nH]c3ccccc3c2C1)N1CCCCC1 the results were bCat KO growth 91.9, Dynein transport -0.523, PTEN del growth 88.6, Autophagy HCS inactive and L major viab -9.4.
`COc1cc2c(cc1OC)C(c1ccc(-c3cc(Cl)ccc3Cl)o1)=NCC2` gave bCat KO growth 6.7, Dynein transport -0.0696, PTEN del growth 3.3*, Autophagy HCS inactive and L major viab 39.6.
For CCCc1[nH]nc2c1C1(C(=O)N(C(C)C)c3ccccc31)C(C#N)=C(N)O2 (stereo not drawn) the results were bCat KO growth 69.2, Dynein transport 0.228, PTEN del growth 72.5, Autophagy HCS active and L major viab 0.8.
`O=C1c2cccc(OCC(=O)N3CCCc4ccccc43)c2CCN1Cc1ccc(F)cc1` gave bCat KO growth 70.5, Dynein transport 0.542, PTEN del growth 55.7, Autophagy HCS inactive and L major viab 95.3*.
Screening O=C(Nc1nnc(-c2ccccc2Cl)o1)c1ccc(S(=O)(=O)N2CCCCCC2)cc1 returned bCat KO growth 18.3, Dynein transport 0.257, PTEN del growth 13.2, Autophagy HCS inactive and L major viab 98.8*.
`O=C(Cn1cnc2cc([N+](=O)[O-])ccc2c1=O)Nc1ccc(Br)cc1` gave Dynein transport 0.144.
